From ChEMBL document CHEMBL1137637, “Quinuclidine derivatives as potential antiparasitics” (Antimicrob Agents Chemother, 2007)
In brackets after ≈: the same amount, converted by molar mass.

Key:
Plasmodium falciparum = assay: Antiplasmodial activity after 48 hrs against chloroquine and pyrimethamine-resistant Plasmodium falciparum K1 in human erythrocytes by [3H]hypoxanthine uptake; type: functional, organism-based
How it was run: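 P. falciparum K1 in human red cells in RPMI 1640 with 5% Albumax, exposed to serial drug dilutions. Incubated 48 h at 37°C under reduced oxygen, then 0.5 μCi [³H]hypoxanthine per well for 24 h more. Cells harvested onto glass-fibre filters and counted by scintillation. Result expressed as % of untreated control, with IC50 from sigmoidal curve. Duplicate, plus an independent repeat for actives.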

Leishmania donovani = assay: Antileishmanial activity against Leishmania donovani MHOM/ET/67/L82 axenic amastigotes after 72 hrs by resazurin assay; type: functional, organism-based; conditions: MHOM/ET/67/L82, 72 h
How it was run: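 L. donovani MHOM/ET/67/L82 amastigotes grown axenically at 37°C in synthetic minimal medium at pH 5.4 with 10% heat-inactivated FBS under 5% CO2. 1 × 10⁵ amastigotes per well with seven threefold dilutions, 30 to 0.041 μg/ml. After 72 h, resazurin added for 2–4 h more. Fluorescence read at ex 536/em 588 nm. IC50 taken from sigmoidal curve. Run in duplicate, with an independent repeat for actives.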

Leishmania amazonensis [1] = assay: Inhibition of sterol biosynthesis in Leishmania mexicana amazonensis promastigotes assessed as reduction in exogenous cholesterol level at 10 uM after 96 hrs by gas-liquid chromatography; type: functional; parameters: scale not given: the % may be the effect or the level left
How it was run: (§1)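 L. mexicana promastigotes exposed to compound for 96 h. Total lipids extracted and neutral sterols separated from polar lipids by silicic acid column chromatography. Sterols analysed by TLC and by quantitative capillary gas-liquid chromatography with mass spectrometry. Composition expressed as mass % of free sterols, compared with untreated control.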

Trypanosoma cruzi = assay: Antitrypanosomal activity against trypomastigotes of Trypanosoma cruzi Tulahuen C2C4 containing lacZ gene in rat L6 cells after 4 days by chlorophenol red-beta-D-galactopyranoside/Nonidet assay; type: functional, organism-based; conditions: Tulahuen C2C4, L6, 96 h
How it was run: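 L-6 rat myoblasts seeded at 2,000 cells/well in RPMI 1640 with 10% FBS and 2 mM L-glutamine. After 24 h, 5,000 T. cruzi Tulahuen C2C4 lacZ trypomastigotes added with serial drug dilution. Incubated at 37°C in 5% CO2 for 4 days. CPRG/Nonidet substrate added and colour read at 540 nm after 2–4 h. IC50 from sigmoidal curve. Duplicate determinations.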

Leishmania amazonensis [2] = assay: Inhibition of sterol biosynthesis in Leishmania mexicana amazonensis promastigotes assessed as reduction in endogenous 5-dehydro episterol level at 10 uM after 96 hrs by gas-liquid chromatography; type: functional; parameters: scale not given: the % may be the effect or the level left; how it was run: as §1
Leishmania amazonensis [3] = assay: Inhibition of sterol biosynthesis in Leishmania mexicana amazonensis promastigotes assessed as reduction in endogenous episterol level at 10 uM after 96 hrs by gas-liquid chromatography; type: functional; parameters: scale not given: the % may be the effect or the level left; how it was run: as §1
[4] = target: T1, Farnesyltransferase, putative (Leishmania major, UniProt Q4Q5W4); assay: Inhibition of Leishmania major recombinant squalene synthase expressed in Escherichia coli by liquid scintillation counter
T1 sequence (Q4Q5W4 whole entry): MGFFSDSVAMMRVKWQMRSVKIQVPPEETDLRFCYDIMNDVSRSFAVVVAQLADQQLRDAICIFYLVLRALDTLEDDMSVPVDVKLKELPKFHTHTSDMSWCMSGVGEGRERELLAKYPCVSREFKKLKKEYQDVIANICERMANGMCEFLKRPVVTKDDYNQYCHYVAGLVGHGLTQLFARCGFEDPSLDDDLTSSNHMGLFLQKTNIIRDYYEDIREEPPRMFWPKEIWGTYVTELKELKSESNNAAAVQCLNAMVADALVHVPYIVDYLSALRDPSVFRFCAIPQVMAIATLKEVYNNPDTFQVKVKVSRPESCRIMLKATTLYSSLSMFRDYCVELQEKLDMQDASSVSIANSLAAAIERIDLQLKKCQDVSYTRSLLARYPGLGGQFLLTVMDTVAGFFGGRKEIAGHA
How it was run: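 Soluble E. coli extract expressing L. major SQS truncated by 16 N-terminal and 40 C-terminal residues. Buffer: 50 mM phosphate pH 7.4, 20 mM MgCl2, 5 mM CHAPS, 1% Tween 80, 10 mM DTT, BSA, 0.25 mM NADPH, and a glucose-6-phosphate/G6PDH regenerating system. Substrate 0.5 μM radiolabelled farnesyl pyrophosphate. Squalene band counted by scintillation. IC50 from hyperbolic plot of five concentrations in duplicate, usually run twice.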

[5] = system: Trypanosoma brucei rhodesiense; assay: Trypanocidal activity against Trypanosoma brucei rhodesiense STIB 900 bloodstream form after 72 hrs by resazurin assay; type: functional, organism-based; conditions: STIB 900, 72 h
How it was run: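 T. b. rhodesiense STIB 900 bloodstream forms in MEM with 2-mercaptoethanol and 15% heat-inactivated horse serum, with serial drug dilutions. Incubated 72 h at 37°C in 5% CO2. Resazurin added for 2–4 h more, fluorescence read at ex 536/em 588 nm. IC50 from sigmoidal curve. Duplicate, with an independent repeat for actives.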

L6 = assay: Cytotoxicity against rat L6 cells after 72 hrs by resazurin assay; type: cell-based; conditions: L6, 72 h
How it was run: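 L-6 cells seeded at 4 × 10⁴ cells/ml in RPMI 1640 with 10% FBS and 2 mM L-glutamine. After 24 h, medium replaced with serial drug dilution and incubated for 72 h at 37°C in 5% CO2. Resazurin added for 2–4 h, fluorescence read at ex 536/em 588 nm. IC50 from sigmoidal curve. Duplicate, with an independent repeat for actives.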

Leishmania amazonensis [6] = assay: Antileishmanial activity against Leishmania mexicana amazonensis promastigotes by trypan blue exclusion method; type: functional, organism-based
How it was run: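 L. mexicana amazonensis promastigotes cultured in liver infusion-tryptose medium with lactalbumin and 10% FCS at 26°C, unagitated. Cultures started at 2 × 10⁶ cells/ml and drug added at 0.5–1 × 10⁷ cells/ml. Density counted by electronic particle counter and hemocytometer. Viability by trypan blue exclusion. Triplicate growth experiments.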

## O=C(O)c1ccc(C#CC2(O)CN3CCC2CC3)cc1 (stereo not drawn)
Plasmodium falciparum
  IC50: > 18.4 µM
Leishmania donovani
  IC50: > 111 µM
Leishmania amazonensis [1]
  Activity: 21.9%
Trypanosoma cruzi
  IC50: 90.2 µM
Leishmania amazonensis [2]
  Activity: 70.9%
Leishmania amazonensis [3]
  Activity: 7.2%
[4]
  IC50: > 100 µM
[5]
  IC50: 146 µM
L6
  IC50: > 332 µM
Leishmania amazonensis [6]
  MIC: > 10 µM

## Nc1ccc(C#CC2(O)CN3CCC2CC3)cn1 (stereo not drawn)
Plasmodium falciparum
  IC50: > 21 µM
Leishmania donovani
  IC50: 10.8 µM
Leishmania amazonensis [1]
  Activity: 13.2%
Trypanosoma cruzi
  IC50: 97 µM
Leishmania amazonensis [2]
  Activity: 75.2%
Leishmania amazonensis [3]
  Activity: 11.6%
[4]
  IC50: > 1 µM
[5]
  IC50: 5.7 µM
L6
  IC50: > 370 µM
Leishmania amazonensis [6]
  MIC: > 10 µM

## COCCCOc1ccc(C#C[C@@]2(O)CN3CCC2CC3)c(Cc2ccccc2)n1
[4]
  IC50: 0.033 µM

## OC1(C#Cc2ccc(Cl)nc2)CN2CCC1CC2 (stereo not drawn)
Plasmodium falciparum
  IC50: 9.3 µM
Leishmania donovani
  IC50: 16.3 µM
Leishmania amazonensis [1]
  Activity: 20.1%
Trypanosoma cruzi
  IC50: > 114 µM
Leishmania amazonensis [2]
  Activity: 71.7%
Leishmania amazonensis [3]
  Activity: 8.2%
[4]
  IC50: > 1 µM
[5]
  IC50: 53.3 µM
L6
  IC50: > 342 µM
Leishmania amazonensis [6]
  MIC: > 10 µM

## CO[C@H]1CN(c2ccc(C#C[C@@]3(O)CN4CCC3CC4)c(Cc3ccccc3)n2)C[C@H]1O
[4]
  IC50: 0.013 µM

## CCOc1ccc(C#CC2(O)CN3CCC2CC3)cc1 (stereo not drawn)
Plasmodium falciparum
  IC50: 5.9 µM
Leishmania donovani
  IC50: 10.5 µM
Leishmania amazonensis [1]
  Activity: 30%
Trypanosoma cruzi
  IC50: 21.2 µM
Leishmania amazonensis [2]
  Activity: 45.4%
Leishmania amazonensis [3]
  Activity: 24.6%
[5]
  IC50: 5.4 µM
L6
  IC50: > 332 µM
Leishmania amazonensis [6]
  MIC: > 10 µM

## OC[C@H]1CC2CCN1C[C@@H]2C#Cc1ccc2ccccc2c1 (stereo partly drawn)
Plasmodium falciparum
  IC50: 3 µM
Leishmania donovani
  IC50: 12 µM
Leishmania amazonensis [1]
  Activity: 23.1%
Trypanosoma cruzi
  IC50: 5.3 µM
Leishmania amazonensis [2]
  Activity: 65.7%
Leishmania amazonensis [3]
  Activity: 11.2%
[4]
  IC50: > 1 µM
[5]
  IC50: 1.4 µM
L6
  IC50: 50.4 µM
Leishmania amazonensis [6]
  MIC: > 10 µM

## COc1ccc(C#CC2(O)CN3CCC2CC3)cc1 (stereo not drawn)
Plasmodium falciparum
  IC50: 8.2 µM
Leishmania donovani
  IC50: 7 µM
Leishmania amazonensis [1]
  Activity: 19.8%
Trypanosoma cruzi
  IC50: 67.2 µM
Leishmania amazonensis [2]
  Activity: 66.8%
Leishmania amazonensis [3]
  Activity: 13.4%
[4]
  IC50: > 1 µM
[5]
  IC50: 18.4 µM
L6
  IC50: > 350 µM
Leishmania amazonensis [6]
  MIC: > 10 µM

## C1=C(c2cc3ccccc3o2)C2CCN1CC2
Plasmodium falciparum
  IC50: 6.2 µM
Leishmania donovani
  IC50: 82 µM
Leishmania amazonensis [1]
  Activity: 12.2%
Trypanosoma cruzi
  IC50: 61.3 µM
Leishmania amazonensis [2]
  Activity: 60%
Leishmania amazonensis [3]
  Activity: 27.8%
[4]
  IC50: > 1 µM
[5]
  IC50: 17.1 µM
L6
  IC50: 177 µM
Leishmania amazonensis [6]
  MIC: > 10 µM

## CCCCCCCCCCCCCCCCOP(=O)([O-])OCC[N+](C)(C)C [MILTEFOSINE]
Leishmania donovani
  IC50: 0.338 µM

## OC1(C#Cc2ccc3cc[nH]c3c2)CN2CCC1CC2 (stereo not drawn)
Plasmodium falciparum
  IC50: 7.1 µM
Leishmania donovani
  IC50: 11.4 µM
Leishmania amazonensis [1]
  Activity: 19.9%
Trypanosoma cruzi
  IC50: 26.2 µM
Leishmania amazonensis [2]
  Activity: 62.6%
Leishmania amazonensis [3]
  Activity: 17.5%
[4]
  IC50: > 1 µM
[5]
  IC50: 19.9 µM
L6
  IC50: > 338 µM
Leishmania amazonensis [6]
  MIC: > 10 µM

## OC1(C#Cc2cccnc2)CN2CCC1CC2 (stereo not drawn)
Plasmodium falciparum
  IC50: 18.9 µM
Leishmania donovani
  IC50: 9.2 µM
Leishmania amazonensis [1]
  Activity: 12.9%
Trypanosoma cruzi
  IC50: > 131 µM
Leishmania amazonensis [2]
  Activity: 75.9%
Leishmania amazonensis [3]
  Activity: 11.2%
[4]
  IC50: > 1 µM
[5]
  IC50: 173 µM
L6
  IC50: > 394 µM
Leishmania amazonensis [6]
  MIC: > 10 µM

## CC(=O)c1ccc(C#CC2(O)CN3CCC2CC3)s1 (stereo not drawn)
Plasmodium falciparum
  IC50: 10.2 µM
Leishmania donovani
  IC50: 18.9 µM
Leishmania amazonensis [1]
  Activity: 22.3%
Trypanosoma cruzi
  IC50: 72.6 µM
Leishmania amazonensis [2]
  Activity: 67.8%
Leishmania amazonensis [3]
  Activity: 9.9%
[4]
  IC50: > 1 µM
[5]
  IC50: 30.3 µM
L6
  IC50: 194 µM
Leishmania amazonensis [6]
  MIC: > 10 µM

## Cc1ccc(N)cc1C#CC1(O)CN2CCC1CC2 (stereo not drawn)
Plasmodium falciparum
  IC50: 11.7 µM
Leishmania donovani
  IC50: 28.5 µM
Leishmania amazonensis [1]
  Activity: 20.7%
Trypanosoma cruzi
  IC50: > 117 µM
Leishmania amazonensis [2]
  Activity: 72.8%
Leishmania amazonensis [3]
  Activity: 6.5%
[4]
  IC50: > 1 µM
[5]
  IC50: 62.4 µM
L6
  IC50: > 351 µM
Leishmania amazonensis [6]
  MIC: > 10 µM

## Oc1ccc(C#CC2(O)CN3CCC2CC3)cc1 (stereo not drawn)
Plasmodium falciparum
  IC50: 18.7 µM
Leishmania donovani
  IC50: 20 µM
Leishmania amazonensis [1]
  Activity: 20.1%
Trypanosoma cruzi
  IC50: 90.4 µM
Leishmania amazonensis [2]
  Activity: 64.2%
Leishmania amazonensis [3]
  Activity: 15.7%
[4]
  IC50: > 1 µM
[5]
  IC50: 53 µM
L6
  IC50: > 370 µM
Leishmania amazonensis [6]
  MIC: > 10 µM

## COC(=O)c1ccc(N)c(C#CC2(O)CN3CCC2CC3)c1 (stereo not drawn)
Plasmodium falciparum
  IC50: 10.9 µM
Leishmania donovani
  IC50: 17.2 µM
Leishmania amazonensis [1]
  Activity: 19.3%
Trypanosoma cruzi
  IC50: 44.9 µM
Leishmania amazonensis [2]
  Activity: 74.3%
Leishmania amazonensis [3]
  Activity: 6.4%
[4]
  IC50: > 1 µM
[5]
  IC50: 30.8 µM
L6
  IC50: > 300 µM
Leishmania amazonensis [6]
  MIC: > 10 µM

## COc1cc([C@@H]2c3cc4c(cc3[C@H](O)[C@H]3COC(=O)[C@H]23)OCO4)cc(OC)c1OC [PODOFILOX]
L6
  IC50: 0.014 µM

## O=C(O)c1cc(C#CC2(O)CN3CCC2CC3)ccc1O (stereo not drawn)
Leishmania amazonensis [1]
  Activity: 20.4%
Leishmania amazonensis [2]
  Activity: 74%
Leishmania amazonensis [3]
  Activity: 5.6%
[4]
  IC50: > 1 µM
Leishmania amazonensis [6]
  MIC: > 10 µM

## OC1(C#Cc2cnccn2)CN2CCC1CC2 (stereo not drawn)
Leishmania amazonensis [1]
  Activity: 33.8%
Leishmania amazonensis [2]
  Activity: 52%
Leishmania amazonensis [3]
  Activity: 14.2%
[4]
  IC50: > 1 µM
Leishmania amazonensis [6]
  MIC: 3 µM (≈ 0.688 µg/mL)
